In ChEMBL document CHEMBL4513216, “Probing the Open Global Health Chemical Diversity Library for Multistage-Active Starting Points for Next-Generation Antimalarials” (ACS Infect Dis, 2020) one finds cytotoxicity data, which are given here for 95 compounds.

The structures appear in SMILES notation.

The data set is described as follows: Toxicity liver stage against HepG2, at 10uM. The data set is classed as cell-based. The arrangement: test concentration 10 uM, cell line HepG2-A16-CD81EGFP. Conditions: human, HepG2-A16-CD81EGFP cells; read-out: INHIBITION
In a few lines: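 Uninfected HepG2-A16-CD81EGFP cells, 3 × 10^3 per well, 1536-well, plated on prespotted compound at 10 μM final, parasite-free screening media added to match infected plates; puromycin 10 μM positive, DMSO 0.5% negative; run in parallel with 48 h PbLuc assay at 37 °C, 5% CO2; viability by CellTiter-Glo luminescence, normalized to controls.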
As for `Cc1ccc2oc([C@H]3CCN(Cc4ccccc4)C3)nc2c1`, the cytotoxicity at 10 µM is -6.75%.
The value for `O=C(NC[C@H]1OC[C@@H](NC2CCOCC2)[C@@H]1O)c1cccs1` was -1.6%; that for `Cc1noc([C@@H]2C[C@H](NC(=O)NC3CCCCC3)CN2C)n1` was 3.23%; that for `CCNC(=O)N1C[C@@H]2OCC(=O)N(C(C)C)[C@@H]2C1` was -0.155%.
The value for `O=S1(=O)c2cnccc2OC(COc2ccccc2)CN1CC1CC1` (stereo not given) was -1.16%.
As to `CCOC(=O)[C@H]1[C@@H](O)C(=O)N(C)C12CCN(C(=O)CC(C)C)CC2`, the cytotoxicity at 10 µM was -5.12%.
The value for `Cn1ccc2c(C(=O)NCCCN3CCOCC3)cccc21` was -0.452%; that for `CSCCC(C)(O)CNC(=O)Nc1ccccc1C` (stereo not given) was -1.44%.
In the case of `Cc1cccnc1NC(=O)c1ccc(-n2cncn2)nn1`, the cytotoxicity at 10 µM is -1.52%.
On to `COc1ccc(CN2C[C@@H]3CN(CCO)C[C@@H]3C2=O)cc1`, for which the cytotoxicity at 10 µM came out at 9.27%.
The value for `CN1CCN(C(=O)c2n[nH]c3c2CN(C2CCOC2)CC3)CC1` (stereo not given) was 1.52%.
For `O=C(c1ccc[nH]1)N1CCOCC2(C1)CN(c1ccccc1)C(=O)CO2` (stereo not given), the cytotoxicity at 10 µM is -1.05%.
The value for `COC(=O)CCC(=O)N1CCC2(CN(Cc3ccccc3F)C2)C1` was 5.58%.
Turning to `Cn1ncc2c1C(COCC1CC1)CN(Cc1ccncc1)C2` (stereo not given), the cytotoxicity at 10 µM is 7.22%.
The value for `CN(C)C(=O)C1OC2(CCN(C(=O)c3ccoc3)CC2)c2ccccc21` (stereo not given) was 5.63%; that for `O=C(c1cnccn1)N1CCN(Cc2ccncc2)c2ncccc2C1` was -2.72%.
Take `O=C(N[C@@H]1CN(Cc2ccsc2)[C@@H]2CCCO[C@@H]21)C1CC1`: the cytotoxicity at 10 µM is -5.47%.
The value for `O=C(NCc1ccco1)[C@@]12CCO[C@@H]1CCN(CCN1CCCC1)C2` was -3.47%; that for `Cc1cc(-c2cc(N)c(=O)n(CC(=O)N3CCCC(C)C3)n2)c(C)o1` (stereo not given) was 4.62%.
The value for `CCS(=O)(=O)N1CCC(c2nc(C)c(C)c(N3CCCC3)n2)CC1` was 1.27%; that for `Cc1nc(C2CCN(S(=O)(=O)c3ccc(Cl)cc3)CC2)n[nH]1` was 10.6%.
In the case of `CC(C#N)NS(=O)(=O)c1cccc(C(C)C)c1` (stereo not given), the cytotoxicity at 10 µM was 0.846%.
As to `COc1cccnc1NC(=O)COC1CCCC1`, the cytotoxicity at 10 µM worked out at 8.06%.
In the case of `COC(C)C(=O)NS(=O)(=O)c1cccc2cc(C)cnc12` (stereo not given), the cytotoxicity at 10 µM was -6.55%.
With `CC1CCCN(Cc2ccc(CNC(=O)NCc3ccncc3)cc2)C1` (stereo not given), the cytotoxicity at 10 µM stood at 4.64%.
`CCCc1noc(C(C)S(=O)(=O)Cc2nc(C3CC3)no2)n1` (stereo not given): the cytotoxicity at 10 µM was -9.02%.
The value for `Cc1oc(NC(=O)C(C)N2CCN(CCO)CC2)c(C#N)c1C` (stereo not given) was -13.6%; that for `CCOCCCNC(=O)c1cc(Br)c2c(c1)OCCO2` was -2.21%.
Regarding `COc1ncccc1CNC(=O)CN1CCCCCC1=O`, the cytotoxicity at 10 µM was -10.4%.
In the case of `Cc1ccc(CCCC(=O)N(C)CCN2CCOCC2)cc1`, the cytotoxicity at 10 µM is -2.75%.
For `N#CC1(NC(=O)CNCCn2cccn2)CCCCC1`, the cytotoxicity at 10 µM was -7.5%.
The value for `Cc1ncc(CN(C)C(=O)Nc2ccc(CN3CCOC3=O)cc2)s1` was -2.97%.
With `O=S(=O)(NC(CO)Cc1c[nH]c2ccccc12)c1cncc(F)c1` (stereo not given), the cytotoxicity at 10 µM amounted to 12%.
The value for `Cc1ccc(NS(=O)(=O)c2cnn(-c3ccccc3)c2)c(C(=O)O)c1` was -3.11%; that for `CC(C)N(Cc1ccc(C#N)cc1)Cc1nnsc1Cl` was 12.6%.
The value for `COc1cc2c(cc1OC)S(=O)(=O)N(Cc1cccc(C)c1)C2=O` was 5.98%; that for `CCOc1cc(CNC(=O)c2cc(-c3ccccn3)no2)ccn1` was 1.63%; that for `Cc1nc(C2CCCC2)sc1C(N)=O` was -5.03%.
In the case of `Cc1nc2n(n1)CC(NCC(=O)N(C)Cc1cccs1)CC2` (stereo not given), the cytotoxicity at 10 µM was -0.189%.
The value for `CNC(=O)C(C)(C)CNC(=O)Nc1ccncc1C` was -12.1%.
Consider `Cc1cn2nc(N3CCCC3C(=O)N3CCOCC3)sc2n1` (stereo not given), for which the cytotoxicity at 10 µM is -3%.
As to `CC(C)c1cc(CNC(=O)Nc2cc(F)cc(N3CCCC3)c2)on1`, the cytotoxicity at 10 µM was 1.57%.
In the case of `CC(=O)NC1(C(=O)N(C)Cc2c(C)noc2C)CCCCC1`, the cytotoxicity at 10 µM came out at 14.4%.
The value for `Cc1ccc(-c2n[nH]cc2CNCC2CCc3nnc(C)n3C2)cc1` (stereo not given) was -8.35%.
The value for `N#Cc1ccc(F)c(CNC(=O)NCCC(=O)NC2CCCC2)c1` was -5.95%.
The value for `CN(C)CCN(Cc1cccc(C(F)(F)F)c1)C(=O)c1cc[nH]n1` was 1.39%; that for `CC(O)c1cccc(N2CCC3(CCC(=O)N(CC(N)=O)C3)CC2)n1` (stereo not given) was -2.55%; that for `O=C(c1ccc(Cn2cnnn2)cc1)N1CC[C@H](CO)[C@H](O)C1` was 0.529%.
In the case of `CCn1nc(C)c(CCNC(=O)c2cccc(NCC(=O)O)c2)c1C`, the cytotoxicity at 10 µM was 15.2%.
In the case of `Cc1nc2ncccn2c1C(=O)N1CCc2[nH]cnc2C1`, the cytotoxicity at 10 µM was 7.94%.
Consider `CN(C)C[C@@H]1CN(C2CCN(c3ccccc3Cl)CC2)C[C@@H]1CO`, for which the cytotoxicity at 10 µM is -10.1%.
As to `COc1cc(-c2nc(CN(CCO)CCO)c(C)o2)ccc1F`, the cytotoxicity at 10 µM is -10.2%.
The value for `O=S(=O)(NCc1ccccc1)NCc1nc(-c2ccncc2)n[nH]1` was 14.3%; that for `CC(C)CN1CCCC1c1ccc(C(=O)Nc2cc[nH]n2)s1` (stereo not given) was 10.3%.
As for `COCCN(Cc1cnn(C)c1)C(=O)C1COc2c(cccc2OC)C1` (stereo not given), the cytotoxicity at 10 µM is -11.9%.
`CC(C)c1nc(C(=O)N2CCCC(N)CC2)cs1` (stereo not given): the cytotoxicity at 10 µM is -2.56%.
The value for `CCN(C)C[C@@H]1CN(Cc2cccc(O)c2)C[C@@H]1CO` was -1.13%.
On to `CCc1nc(C)c(-c2nccn2CC2CCN(C3CCCC3)CC2)[nH]1`, for which the cytotoxicity at 10 µM amounted to 3.98%.
Turning to `Nc1nc2c(c(N3CCC(CN4CCCC4=O)CC3)n1)CCNCC2`, the cytotoxicity at 10 µM was -3.95%.
The value for `COCCNc1nc2c(c(NCC3CCOC3)n1)CCNCC2` (stereo not given) was -2.85%; that for `O=C(C1CC(=O)N(C2CCCC2)C1)N1CCN(CCn2cccc2)CC1` (stereo not given) was 12.8%; that for `CCc1nc(C2CCCN2CC(=O)Nc2cc(C)on2)no1` (stereo not given) was -3.08%.
In the case of `CCc1nnc(CN2CCCCC2Cn2nc(C)nc2C)o1` (stereo not given), the cytotoxicity at 10 µM was -2.4%.
The value for `CC1CCN(CCNC(=O)C(C)n2cncn2)CC1` (stereo not given) was -9.12%; that for `Cc1ccoc1C(=O)NC1CCN(CC(=O)N(C)c2ccccc2)CC1` was -2.93%; that for `CC(c1nc(C(C)(C)C)no1)N1CCN(Cc2ccco2)CC1` (stereo not given) was -5.02%.
The value for `CN(C)c1cc(C(=O)N2CCCC2c2cnn(C)c2)ccn1` (stereo not given) was -1.39%.
The value for `CCCN(CC)c1ccc(C(=O)N2CCCC2c2cnn(C)c2)cn1` (stereo not given) was -6.75%; that for `CN(C)S(=O)(=O)c1ccc(CN2CCCC2c2cccs2)o1` (stereo not given) was -3.31%; that for `Cn1cc(C2CCCN2C(=O)c2ccc(NC3CC3)nc2)cn1` (stereo not given) was -14.4%.
Turning to `CCc1nnc2n1CCN(CC(O)c1ccc3c(c1)OCCO3)C2` (stereo not given), the cytotoxicity at 10 µM was -7.3%.
For the compound `Cc1ccccc1OCCCC(=O)NCC1CN(C)CCO1` (stereo not given), the cytotoxicity at 10 µM is -8.69%.
The value for `Cc1cnn(CC2CCCN2Cc2cc(C)no2)c1` (stereo not given) was -1.66%.
The value for `CCCc1noc(CN2CCC(C(=O)Nc3cnn(CC)c3)CC2)n1` was -0.988%; that for `CCOc1ncccc1CNCc1c(C(C)C)nn(C)c1N(C)C` was -8.19%.
The value for `CCN(C(=O)CN(C)C(c1cccc(F)c1)c1ccccn1)C1CC1` (stereo not given) was -8.65%; that for `Cc1ccc(CNC(=O)CN2C=Nc3ccccc3S2(=O)=O)s1` was 0.347%; that for `Cc1ccc(CC(=O)N2CSCC2C(=O)N(C)Cc2ccco2)o1` (stereo not given) was -4.32%.
As to `CC(NC(=O)c1ccc2c(c1)OCC(=O)N2)c1ccccc1F` (stereo not given), the cytotoxicity at 10 µM is -4.42%.
The value for `CC(=O)Nc1nc(C(=O)N2CCCC(c3cc(C)[nH]n3)C2)cs1` (stereo not given) was -8.85%; that for `Cc1ccc(N2CCCN(C(=O)C(C(C)C)n3cncn3)CC2)nn1` (stereo not given) was -5.99%.
Consider `O=C(c1cccc(Cn2ccnc2)c1)N1CCCC(n2ccnc2)C1` (stereo not given), for which the cytotoxicity at 10 µM was -6.61%.
Turning to `Cc1ccc(C(=O)N2CCN(Cc3nc(C(C)C)no3)CC2)c(=O)[nH]1`, the cytotoxicity at 10 µM is -7.67%.
Take `Cn1cc(C2CCCN2C(=O)CCCOc2ccc(F)cc2F)cn1` (stereo not given): the cytotoxicity at 10 µM is -7.54%.
The value for `N#Cc1cc(NS(=O)(=O)c2ccc(C(=O)O)cc2F)ccc1F` was -10.9%; that for `Cc1cccc(NC(=O)NCCCn2nc3ccccn3c2=O)c1C` was -6.73%.
With `O=C(c1cc2cc(F)ccc2[nH]1)N1CCC(Nc2cccnn2)CC1`, the cytotoxicity at 10 µM is -5.97%.
The value for `CC(c1cccc(S(N)(=O)=O)c1)N(C)CCOc1ccccc1` (stereo not given) was -3.83%.
The value for `CC(Cn1cncc1-c1cnn(Cc2ccccc2)c1)N1CCCCC1` (stereo not given) was 6.58%; that for `Cc1cc(C(=O)N2CCC3(C2)CN(c2cccnc2)C(=O)CN3C)[nH]n1` (stereo not given) was 5.2%.
The value for `COc1ccc(CN2C[C@H]3CN(Cc4ccncc4)C(=O)[C@H]3C2)cc1` was 4.35%; that for `O=C([C@H]1C[C@H]2OCC[C@H]2N(C(=O)c2ccccn2)C1)N1CCCCO1` was 13.1%.
On to `COCC1CC2(CCN(Cc3cccnc3)CC2)CN1c1ncccn1` (stereo not given), for which the cytotoxicity at 10 µM came to 3.71%.
The value for `CSc1nccc(N2C[C@H]3CC[C@@H](C2)N(CC2CCC2)C3=O)n1` was 1.88%.
On to `CC1CCCN(S(=O)(=O)NCCNC(=O)c2ncccc2O)C1` (stereo not given), for which the cytotoxicity at 10 µM came to 3.07%.
